Publication PMC12484386 (Journal of Clinical Pharmacology, 2025)

Experiments:
Hepatic impairment study = assay type: in vivo, human
Method in brief: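 Open-label single oral dose after ≥10 h overnight fast, held to 2 h postdose: Child-Pugh B (n=8) 2 mg; matched normal hepatic function (n=8) 5 mg. Parent and M11 plasma sampled predose to 240 h by validated LC-MS/MS (1.00-750 ng/mL). Data dose-normalized to 5 mg. Ln-transformed parameters by one-way ANOVA, cohort fixed; GMR and 90% CI back-transformed; unbound parameters analysed likewise.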

Renal impairment study = assay type: in vivo, human
Method in brief: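 Renal function by Cockcroft-Gault. Parent and M11 plasma predose to 240 h by LC-MS/MS (1.00-750 ng/mL); unbound fraction by equilibrium dialysis at 4 h. Ln-parameters by one-way ANOVA; GMR with 90% CI.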

[1] = Plasma protein binding in human plasma at 1-10 µM; assay type: in vitro ADME
AAG = assay: Separate in vitro equilibrium dialysis study, binding to AAG; assay type: in vitro ADME; settings: AAG (alpha-1-acid glycoprotein)
HSA = HSA (Homo sapiens, UniProt P02768); assay: Separate in vitro equilibrium dialysis study, binding to HSA; assay type: in vitro ADME; settings: HSA (human serum albumin)
[2] = Safety and tolerability, hepatic impairment study; assay type: in vivo, human
[3] = Safety and tolerability, renal impairment study; assay type: in vivo, human
[4] = cited from earlier work
[5] = single oral 5 mg radiolabeled fruquintinib, healthy volunteers; cited from earlier work
[6] = cited from earlier work; remark: listed apart in the source
plasma protein = settings: cited from earlier work
[7] = cited from earlier work; remark: listed apart in the source
[8] = moderate hepatic impairment vs normal hepatic function
[9] = moderate renal impairment vs normal renal function
[10] = severe renal impairment compared with normal renal function
[11] = severe renal impairment vs normal renal function

HSA, sequence (P02768 25-609): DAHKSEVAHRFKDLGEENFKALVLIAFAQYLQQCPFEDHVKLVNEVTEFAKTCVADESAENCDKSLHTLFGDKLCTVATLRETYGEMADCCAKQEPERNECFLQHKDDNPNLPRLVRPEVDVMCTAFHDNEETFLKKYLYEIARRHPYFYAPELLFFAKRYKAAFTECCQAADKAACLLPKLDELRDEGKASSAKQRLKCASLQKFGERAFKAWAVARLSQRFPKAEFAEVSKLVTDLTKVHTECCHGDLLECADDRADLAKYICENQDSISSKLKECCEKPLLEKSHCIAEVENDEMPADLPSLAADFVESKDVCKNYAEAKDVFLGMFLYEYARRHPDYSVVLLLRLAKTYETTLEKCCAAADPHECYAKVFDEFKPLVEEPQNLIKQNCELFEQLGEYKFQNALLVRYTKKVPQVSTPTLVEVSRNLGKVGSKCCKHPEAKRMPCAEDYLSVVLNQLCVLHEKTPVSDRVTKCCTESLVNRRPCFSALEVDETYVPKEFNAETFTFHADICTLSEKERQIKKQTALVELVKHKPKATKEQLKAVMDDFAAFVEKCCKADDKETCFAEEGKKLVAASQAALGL

CL/F, mean (SD) (Hepatic impairment study; moderate hepatic impairment (Child-Pugh B), N = 8, single oral 2 mg): 17.4 mL/min
difference in dose-normalized Cmax (Hepatic impairment study; moderate hepatic impairment compared with normal hepatic function): less than 5%
AUCs lower (Hepatic impairment study; moderate hepatic impairment compared with normal hepatic function, dose normalized): approximately 10%
LS GMR DN AUC0-inf [90% CI] (Hepatic impairment study; [8]): 0.91
LS GMR DN AUC0-t [90% CI] (Hepatic impairment study; [8]): 0.89
LS GMR DN Cmax [90% CI] (Hepatic impairment study; [8]): 1.04
CL/F, mean (SD) (Hepatic impairment study; normal hepatic function, N = 8, single oral 5 mg): 15.3 mL/min
CL/F, mean (SD) (Renal impairment study; moderate renal impairment (CrCl 30-59 mL/min), N = 8, single oral 5 mg): 14.2 mL/min
difference across Cmax, AUC0-t, and AUC0-inf (Renal impairment study; moderate renal impairment compared with normal renal function): less than 8%
LS GMR DN AUC0-inf [90% CI] (Renal impairment study; [9]): 1.07
LS GMR DN AUC0-t [90% CI] (Renal impairment study; [9]): 1.06
LS GMR DN Cmax [90% CI] (Renal impairment study; [9]): 0.95
CL/F, mean (SD) (Renal impairment study; normal renal function, N = 8, single oral 5 mg): 15.0 mL/min
CL/F, mean (SD) (Renal impairment study; severe renal impairment (CrCl 15-29 mL/min), N = 8, single oral 2 mg): 15.0 mL/min
difference in AUCs (Renal impairment study; [10]): less than 3%
dose-normalized Cmax lower (Renal impairment study; [10]): approximately 11%
LS GMR DN AUC0-inf [90% CI] (Renal impairment study; [11]): 1.01
LS GMR DN AUC0-t [90% CI] (Renal impairment study; [11]): 0.97
LS GMR DN Cmax [90% CI] (Renal impairment study; [11]): 0.89
fraction unbound at 1 µM [1]: 0.046
fraction unbound at 3 µM [1]: 0.047
fraction unbound at 10 µM [1]: 0.047
fraction unbound at 0.1 µM (AAG): 0.356
fraction unbound at 1 µM (AAG): 0.358
fraction unbound at 10 µM (AAG): 0.413
fraction unbound at 0.1 µM (HSA): 0.0565
fraction unbound at 1 µM (HSA): 0.0635
fraction unbound at 10 µM (HSA): 0.0627
SMILES: CNC(=O)c1c(C)oc2cc(Oc3ncnc4cc(OC)c(OC)cc34)ccc12 [fruquintinib]
participants with treatment emergent adverse events (TEAEs) ([2]; 4 of the 16 participants, all TEAEs in moderate hepatic impairment): 25.0%
tolerability ([2]; both studies, single dose 2 or 5 mg): generally well tolerated
participants with treatment-related TEAEs ([2]; hepatic impairment study, three of 16 participants): 18.8%
participants with dizziness ([2]; moderate hepatic impairment, one of 8, grade 1, nonserious, related): 12.5%
participants with urinary tract infection ([2]; moderate hepatic impairment, one of 8, grade 2, nonserious, not related): 12.5%
participants with TEAEs ([3]; 3 of the 24 participants): 12.5%
participants with headache ([3]; moderate renal impairment, one of eight, grade 1, nonserious, not related): 12.5%
participants with hypoglycemia ([3]; moderate renal impairment, one of eight, grade 3, nonserious, not related): 12.5%
participants with eye pruritis and periorbital edema ([3]; normal renal function, one of eight, grade 1, nonserious, not related): 12.5%
elimination half-life (t1/2) [4]: approximately 42 h
weight-normalized apparent clearance [4]: approximately 0.17 mL/min/kg
time to steady-state concentrations ([4]; consecutive QD dosing): 14 days
median time to maximum plasma concentration (Tmax) ([4]; oral administration, patients with cancer): approximately 2 h
accumulation at steady-state ([4]; relative to a single dose, QD dosing): approximately 4 fold
dose recovered in feces [5]: 30%
dose recovered in urine [5]: approximately 60%
dose recovered unchanged in feces [5]: 5%
dose recovered unchanged in urine [5]: 0.5%
change in fruquintinib exposure ([6]; co-administration with itraconazole, a strong CYP3A inhibitor): did not result in clinically meaningful change
reduction of fruquintinib exposure ([6]; concurrent use of rifampin, a strong metabolic enzyme inducer): approximately 65%
protein binding in human plasma (plasma protein): approximately 95%
inter-individual variability in apparent oral clearance [7]: 26%
impact of mild to moderate renal impairment and mild hepatic impairment on PK ([7]; population PK analysis): no clinically meaningful impact
